Bioassay records deposited in PubChem by The Scripps Research Institute Molecular Screening Center.
TCR-CD3 inh: blocks the human TCR-CD3 interaction. TAMRA-labeled TCR probe fluorescence, biochemical. hit rate 0.37% among 360,000. inhibition, % at 9.4 µM. AID 651800; in the data active = inhibition above about 19%;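 also: recombinant mutant TCR 2C K166C tagged with TAMRA read by polarization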
ABHD4 inh: ABHD4 (mouse) inhibition, primary FP screen | purified mABHD4, FP-Rh probe fluorescence polarization | inhibition, % at 8.92 µM | hit rate 0.54% among 370,000 | AID 720543;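 active = inhibition exceeding the mean over every tested compound plus 3 SD, cut at about 30% in these data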
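Test system: mABHD4 protein | Buffer or medium: HEPES pH 7.0 buffer, 150 mM NaCl, 0.01% Pluronic F-127 | Probe or stimulus: FP-Rh fluorescent activity-based probe, added after compound pre-incubation | Timing: Pre-incubation 45 min, probe exposure 60 min, at 25 °C | Technique: Fluorescence polarization, excitation 525 nm, emission 598 nm, BODIPY TMR filters | Repeats: Single well per compound (singlicate)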
HTRA1 inh: blocks human HTRA1 serine peptidase | Q92743 | recombinant HTRA1, FP-rhodamine activity-based probe, fluorescence polarization | inhibition, % at 5.96 µM | hit rate 0.5% among 340,000; in the data active = inhibition above about 36%
Target sequence (Q92743 whole entry, looked up): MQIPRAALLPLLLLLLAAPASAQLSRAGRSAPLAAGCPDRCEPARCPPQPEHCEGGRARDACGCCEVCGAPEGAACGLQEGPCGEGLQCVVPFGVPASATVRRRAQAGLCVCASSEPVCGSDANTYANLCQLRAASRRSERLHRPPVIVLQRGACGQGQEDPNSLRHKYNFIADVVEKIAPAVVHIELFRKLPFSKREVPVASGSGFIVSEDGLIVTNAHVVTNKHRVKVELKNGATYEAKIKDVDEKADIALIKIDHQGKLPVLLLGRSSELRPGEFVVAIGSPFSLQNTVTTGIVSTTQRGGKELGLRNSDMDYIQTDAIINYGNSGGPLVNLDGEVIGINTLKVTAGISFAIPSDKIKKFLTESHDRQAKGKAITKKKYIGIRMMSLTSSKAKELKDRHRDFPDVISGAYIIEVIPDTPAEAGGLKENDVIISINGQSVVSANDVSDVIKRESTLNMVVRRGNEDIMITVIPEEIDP
DAGLB inh: diacylglycerol lipase beta (human) inhibition; HEK293T DAGLB membrane lysate, EnzChek fluorogenic substrate; AID 504411; Q8NCG7; hit rate 0.059% among 340,000; inhibition, % at 5.17 µM; in the data active = inhibition above about 34%
SIAE primary: human SIAE inhibition, primary screen | SIAE FP-Rh probe binding, fluorescence polarization | hit rate 0.69% among 370,000 | inhibition, % at 9.66 µM | AID 1053197;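 active = inhibition above a cutoff: mean of compounds within the control limits plus 3 SD of those, cut at about 17% in these data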
SIAE confirm: human SIAE inhibition, confirmation; shares compounds with SIAE primary; SIAE FP-Rh activity-based probe, fluorescence polarization; inhibition, % at 9.66 µM; hit rate 13% among 2,300; AID 1117263;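 active = mean inhibition of the replicates above the hit cutoff set in the primary screen, cut at about 17% in these data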;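 also: inhibitors lower polarization as more probe stays unbound to SIAE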
Large screens that a line does not name were inactive (follow-up assays come after a bar, where shown). Shown are actives, neighbours in structure and some others; about 1.6% of the full set was active somewhere.

COC(CNC(=O)[C@H](Cc1c[nH]c2ccccc12)NC1(C(=O)NC(c2ccccc2)c2ccccc2)CCCCC1)OC	none (no result: TCR-CD3 inh, HTRA1 inh, DAGLB inh)
O=[N+]([O-])c1ccccc1/C=C/C1Nc2cccc3cccc(c23)N1	none (no result: TCR-CD3 inh, HTRA1 inh, DAGLB inh)
COc1cccc2sc(Nc3nc(-c4ccncc4)cs3)nc12	none
CCOCCCNC(=O)CN1C(=O)CSc2cc(S(=O)(=O)N3CCCCCC3)ccc21	SIAE primary 31.4 | SIAE confirm inactive
O=C(CCNC(=O)c1ccco1)Nc1ccc(OC(F)F)c(Cl)c1	SIAE primary 41 | SIAE confirm inactive
CC(C)(C)c1ccccc1NC(=O)COC(=O)CN1C(=O)NC2(CCCC2)C1=O	SIAE primary 21 | SIAE confirm inactive
COc1ccc(C2NC(=S)N(Cc3ccc(Cl)cc3)C(C)=C2C(C)=O)cc1 (stereo not drawn)	none (no result: HTRA1 inh, DAGLB inh)
COc1cc(/C=N/Nc2ccc(Cl)c(C(=O)O)c2)ccc1OC(=O)c1ccco1	none
CN1/C(=C/C=C(C#N)C#N)C(C)(C)c2ccccc21	SIAE primary 25 | SIAE confirm 81
Cc1cc2oc3ccc(NCCCN4CCOCC4)cc3c(=O)c2cc1C	none
CCOCCCNC(=S)Nc1ccc2nc(N3CCOCC3)cc(C)c2c1	SIAE primary 17 | SIAE confirm inactive
COC(=O)/C=C/c1ccc2c(c1)OCO2	none
O=C(CSc1nnc(SCc2ccccc2Cl)s1)N/N=C/c1c[nH]c2ccccc12	SIAE primary 28 | SIAE confirm inactive
C=CCN1[C@@H](CC(C)C)COc2cccc(F)c2S1(=O)=O	none (no result: TCR-CD3 inh, HTRA1 inh, DAGLB inh)
Cc1ccc(N/C(N)=N/c2nc(C)cc(C)n2)cc1	none
CC(C)(C)c1ccc(C(=O)N2CCC(C(=O)NCc3ccco3)CC2)cc1	SIAE primary 17 | SIAE confirm inactive
NC(=O)c1ccc(NC(=O)c2cc(S(=O)(=O)N3CCCCC3)ccc2N2CCOCC2)cc1	SIAE primary 21 | SIAE confirm inactive
Cc1ccc(CN(C)C(=O)c2ccc(S(=O)(=O)N3CCCCCC3)cc2)o1	SIAE primary 17 | SIAE confirm inactive
COc1ccccc1CCNC(=O)c1c(N)[nH]c(C(=O)c2ccccc2)c1-c1ccc(Br)cc1	SIAE primary 18 (no result: HTRA1 inh, DAGLB inh) | SIAE confirm inactive
C[C@H](CO)N1C[C@H](C)[C@@H](CN(C)S(=O)(=O)c2ccc(F)cc2)Oc2ccc(NC(=O)Nc3ccc4c(c3)OCO4)cc2C1=O	SIAE primary 22 | SIAE confirm inactive
CN(C)c1ccc(C2SCCN2C(=O)c2ccc([N+](=O)[O-])cc2)cc1 (stereo not drawn)	SIAE primary 18.7 | SIAE confirm inactive
COc1ccc([C@@]23CCN=C2c2[nH]c4ccccc4c2CCN3)c(N)c1	SIAE primary 19 (no result: TCR-CD3 inh, HTRA1 inh, DAGLB inh) | SIAE confirm inactive
c1ccc(OCCNc2nc(NCC3CC3)nc3cc(-c4ccccc4)sc23)cc1	SIAE primary 22 (no result: HTRA1 inh, DAGLB inh) | SIAE confirm 21
O=C1NC(=Nc2ccccc2)S/C1=C\C=C\c1ccco1	SIAE primary 23.8 | SIAE confirm inactive
Cc1ccccc1NC(=O)O[C@H]1CC[C@@]23CCCN2C(=O)CCC[C@H]3[C@H]1C	none (no result: TCR-CD3 inh, HTRA1 inh, DAGLB inh)
O=C(c1sccc1Cl)N1CCC(n2nnc3ncccc32)CC1	none (no result: TCR-CD3 inh, HTRA1 inh, DAGLB inh)
OCc1ccccc1CNCc1ccccc1	none
Cc1[nH]c(C)c(C(=O)/C=C/c2ccc([N+](=O)[O-])cc2)c1C	SIAE primary 25 | SIAE confirm inactive
O=C(c1ccc(Cn2c(=S)[nH]c3ccccc3c2=O)cc1)N1CCN(c2ccccn2)CC1	SIAE primary 23 | SIAE confirm inactive
O=C(OCCN1CCN(C2CN(Cc3cn(Cc4ccccc4C(F)(F)F)nn3)S(=O)(=O)C2)CC1)c1cc2ccccc2o1 (stereo not drawn)	none (no result: TCR-CD3 inh, HTRA1 inh, DAGLB inh)
NC(=S)Nc1cccc2cccnc12	none
c1coc(C2=Nc3cccc4cccc(c34)N2)c1	SIAE primary 23 | SIAE confirm inactive
CCn1nc(NS(=O)(=O)c2ccc(NC(C)=O)cc2)c2cc3cccc(C)c3nc21	SIAE primary 18.4 | SIAE confirm inactive
COc1cccc(C2=Nc3cccc4cccc(c34)N2)c1	SIAE primary 22 | SIAE confirm inactive
O=C(Nc1ccc(-c2csc(Nc3ccccc3)n2)cc1)c1cc([N+](=O)[O-])cc(C(F)(F)F)c1	SIAE primary 40 | SIAE confirm 20
Cc1ccc(NC(=O)OCCCN2C(=O)CCC23CCC(C)CC3)cc1C (stereo not drawn)	none (no result: TCR-CD3 inh, HTRA1 inh, DAGLB inh)
Cc1cc(C(=O)Nc2ccc(Nc3ccccc3)cc2)ccc1[N+](=O)[O-]	SIAE primary 19 | SIAE confirm 19
O=C(CC1C=CCC1)OCCN1CCN(C2CN(Cc3cn(Cc4ccccc4Cl)nn3)S(=O)(=O)C2)CC1 (stereo not drawn)	none (no result: TCR-CD3 inh, HTRA1 inh, DAGLB inh)
COC(=O)[C@]12C[C@H](CC(=O)NCC3CCCCC3)C(=O)N(Cc3cccc4ccccc34)C1=C[C@H](C1CCCC1)O[C@@H]2C	none (no result: TCR-CD3 inh, HTRA1 inh, DAGLB inh)
COCCNc1nc(NCc2ccc(NC(C)=O)cc2)c2sc(-c3ccccc3)cc2n1	SIAE primary 27 (no result: HTRA1 inh, DAGLB inh) | SIAE confirm 18
CCOC(=O)C1=C(O)/C(=C/c2ccc(CNC(=O)C(=O)Nc3ccc(C)cc3)o2)N=C1C	none
O=C(O)C1CC=CCC1C(=O)N1CCN(c2nc(-c3ccccc3)c3ccccc3n2)CC1 (stereo not drawn)	none
COc1ccc(OCC(C)CN2CCC(C(O)(c3ccccc3)c3ccccc3)CC2)cc1 (stereo not drawn)	none (no result: TCR-CD3 inh, HTRA1 inh, DAGLB inh)
O=C(NCc1cccs1)C1CCC(CNS(=O)(=O)c2cccc3cccnc23)CC1 (stereo not drawn)	none (no result: TCR-CD3 inh, HTRA1 inh, DAGLB inh)
O=C(C[n+]1cccc2ccccc21)c1ccc(Br)cc1	SIAE primary 20 | SIAE confirm inactive
COCCN(C(=O)COC(=O)/C=C/c1cccs1)c1c(N)n(Cc2ccccc2)c(=O)[nH]c1=O	SIAE primary 21 | SIAE confirm inactive
COc1ccc(C(=O)/C=C(\Nc2ccc(F)cc2)c2ccc(OC)cc2OC)c(OC)c1	none (no result: TCR-CD3 inh, HTRA1 inh, DAGLB inh)
O=C(CCN1C(=O)/C(=C/c2ccc(F)cc2)SC1=S)NCCCn1ccnc1	none
COc1ccc(-n2nnnc2C(c2ccccc2)N2CCN(C/C=C/c3ccccc3)CC2)cc1 (stereo not drawn)	none (no result: HTRA1 inh, DAGLB inh)
COc1ccc(-c2cscc2N)cc1	none (no result: HTRA1 inh, DAGLB inh)
CCC(C)NC(=O)CS(=O)Cc1nc(-c2cccc(C)c2)oc1C (stereo not drawn)	SIAE primary 25 | SIAE confirm inactive
Cc1cc(Cl)c2ccc3ccccc3c2n1	none
Cc1nn(-c2ccccc2)c(Cl)c1C(=O)NCC(=O)O	SIAE primary 19 | SIAE confirm inactive
CC(C)(C)C(=O)OC12CCCN(C1)/C(=C/c1ccc(C#N)cc1)C2 (stereo not drawn)	SIAE primary 39 (no result: TCR-CD3 inh, HTRA1 inh, DAGLB inh) | SIAE confirm inactive
CCOC(=O)C(NC(=O)Nc1ncccn1)(Oc1ccccc1)C(F)(F)F (stereo not drawn)	SIAE primary 24 | SIAE confirm inactive
CC(C)[C@@H](CO)N1Cc2nnn(Cc3ccccc3)c2-c2ccccc2S1(=O)=O	none (no result: TCR-CD3 inh, HTRA1 inh, DAGLB inh)
